Reference: publication PMC3338887 (Journal of Natural Products, 2012)
“Also recorded” adds a separate entry of the source.

How the values were obtained:
[1] = tested on: C. albicans DAY185 biofilm formation; assay: Biofilm time of addition assay; assay type: cell-based, Candida albicans; details: conclusion from the time-of-addition study
[2] = Stability in organic solvents; assay type: physicochemical; details: MeOH and varying H2O-MeOH mixtures, CHCl3, CH2Cl2, EtOAc
[3] = tested on: MIA PaCa-2 cells; assay: Mammalian cell cytotoxicity assay; assay type: cell-based, human; details: MIA PaCa-2 cell line, 24 h, MTT
[4] = tested on: C. albicans DAY185 hyphae formation; assay: Hyphae formation assay; assay type: cell-based, Candida albicans; details: for network of hyphal growth versus vehicle control: 50 μM, 6 h incubation, Figure 3; for germ tube and hyphae formation by 6 h: 6 h post inoculation; for germ tube and hyphae formation by 6 h / hyphae at 24 h: versus vehicle-treated cells; for hyphae at 24 h: 24 h post inoculation; for C. albicans hyphae formation / hyphal morphogenesis: phase contrast microscopy
Method in brief: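 DAY185 grown overnight in BHI at 37 °C, pelleted, washed and resuspended in PBS pH 7.4. Seeded at 1×10^6 cells/well for 1 h at 37 °C, then washed twice with PBS to remove non-adherent cells. RPMI 1640 with 2% glucose plus test compound (50 μM), farnesol (50 μM) or DMSO vehicle (1% by vol.) added. Incubated at 37 °C; phase-contrast microscopy (×200) at 2.5, 6 and 24 h.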

[5] = tested on: C. albicans DAY185; assay: C. albicans growth inhibition / cell viability; assay type: cell-based, Candida albicans; details: for MIC: Candida albicans, DAY185, 48 h, read-out: MIC of growth inhibition
[6] = several organic solvents; cited from earlier work

**Q.** With `CC1(C)C=Cc2c(ccc3c2[N+]([O-])=C2C(C)(C)[C@@H]4C[C@]56CCCN5C(=O)[C@]4(NC6=O)[C@H]4N5C(=O)[C@@]67CCCN6C(=O)[C@@]56[C@H](c5c([nH]c8c9c(ccc58)OC(C)(C)C=C9)C(C)(C)[C@@H]6C7)[C@]234)O1` [Compound 1, waikialoid A] as the compound, how does the “effect on preformed biofilms” value [1] read?
**A.** ineffective at disrupting preformed biofilms; also recorded: likely not effective at inhibiting or disrupting preformed biofilms

**Q.** And the stability in solvents [2]?
**A.** very stable for days

**Q.** And the “not toxic to mammalian (human) cells at concentrations up to” value [3]?
**A.** > 200 µM

**Q.** What about the “network of hyphal growth versus vehicle control” value [4] of the same compound?
**A.** significantly reduced or absent from nearly all cells

**Q.** What about the “germ tube and hyphae formation by 6 h” value [4] of the same compound?
**A.** did not form germ tubes or hyphae by 6 h

**Q.** What about the “hyphae at 24 h” value [4] of the same compound?
**A.** severely truncated hyphae

**Q.** What about the “C. albicans hyphae formation / hyphal morphogenesis” value [4] of the same compound?
**A.** inhibited C. albicans hyphal morphogenesis; also recorded: inhibited C. albicans hyphae formation in a dose dependent manner

**Q.** What about the MIC [5] of the same compound?
**A.** > 200 µM

**Q.** Which MIC [5] does the source give for `CC1(C)C=Cc2c(ccc3c2NC(=O)[C@@]32C[C@@]34NC(=O)[C@]5(CCCN5C3=O)C[C@H]4C2(C)C)O1` [Compound 2, notoamide B] here?
**A.** > 200 µM

**Q.** With `CC1(C)C=Cc2c(ccc3c2NC(=O)[C@@]32[C@H](O)[C@@]34NC(=O)[C@]5(CCCN5C3=O)C[C@H]4C2(C)C)O1` [Compound 3, sclerotiamide] as the compound, how does the MIC [5] read?
**A.** > 200 µM

**Q.** With `CC1(C)C=Cc2c(ccc3c4c([nH]c23)C(C)(C)[C@@H]2C[C@]35CCCN3C(=O)[C@]2(NC5=O)[C@H]4O)O1` [Compound 5, notoamide R] as the compound, how does the MIC [5] read?
**A.** > 200 µM

**Q.** For `CC1(C)C=Cc2c(ccc3c4c([nH]c23)C(C)(C)[C@@H]2C[C@]35CCCN3C(=O)[C@@]2(C4)NC5=O)O1` [Compound 6, stephacidin A], which MIC [5] is on record?
**A.** > 200 µM

**Q.** Which MIC [5] does the source give for `CC1(C)C=Cc2c(ccc3c2[N+]([O-])=C2C3=C[C@@]34NC(=O)[C@]5(CCCN5C3=O)C[C@H]4C2(C)C)O1` [Compound 7, CJ-17665] here?
**A.** > 200 µM

**Q.** With `CC1(C)C=Cc2c(ccc3c2[N+]([O-])=C2C(C)(C)[C@@H]4C[C@]56CCCN5C(=O)[C@]4(NC6=O)[C@H]4N5C(=O)[C@@]67CCCN6C(=O)[C@@]56[C@@H]([C@]234)[C@]2(O)C(=[N+]([O-])c3c2ccc2c3C=CC(C)(C)O2)C(C)(C)[C@@H]6C7)O1` [Compound 14, waikialoid B] as the compound, how does the MIC [5] read?
**A.** > 200 µM

**Q.** Which “network of hyphal growth versus vehicle control” value [4] does the source give for `C/C=C/C=C/C=C/[C@H]1C[C@@H](O)CC(=O)[C@@H]1C` [Compound 15, waikialide A] here?
**A.** significantly reduced or absent from nearly all cells

**Q.** What about the “germ tube and hyphae formation by 6 h” value [4] of the same compound?
**A.** did not form germ tubes or hyphae by 6 h

**Q.** What about the “hyphae at 24 h” value [4] of the same compound?
**A.** severely truncated hyphae

**Q.** And the “C. albicans hyphae formation / hyphal morphogenesis” value [4]?
**A.** inhibited C. albicans hyphae formation in a dose dependent manner

**Q.** And the MIC [5]?
**A.** > 200 µM

**Q.** Which MIC [5] does the source give for `C/C=C/C=C/C=C/[C@H]1C[C@@H](O)C[C@@H](O)[C@@H]1C` [Compound 16, waikialide B] here?
**A.** > 200 µM

**Q.** With `CC1(C)C=Cc2c(ccc3c2[N+]([O-])=C2C(C)(C)[C@@H]4CC56CCCN5C(=O)[C@]4(NC6=O)[C@H]4N5C(=O)[C@@]67CCCN6C(=O)[C@@]56[C@H](c5c(n(O)c8c9c(ccc58)OC(C)(C)C=C9)C(C)(C)[C@@H]6C7)[C@]234)O1` [Compound 17, stephacidin B] as the compound, how does the “stability in organic solvents” value [6] read?
**A.** degrade in several organic solvents

**Q.** With `CC(C)=CCC/C(C)=C/CC/C(C)=C/CO` [farnesol, reference compound] as the compound, how does the “network of hyphal growth versus vehicle control” value [4] read?
**A.** significantly reduced or absent from nearly all cells

**Q.** And the MIC [5]?
**A.** > 200 µM

**Q.** What about the “effect on C. albicans cell survival” value ([5]; positive control) of the same compound?
**A.** did not impede cell survival
